Screens (PubChem)
Most compounds without a hit are left out; they make up all but 2.6% or so of the library.
SENP8 block-1 – blocks the human protease SENP8; 330,000 tested, 1.2% active; inhibition, % at 10 µM; purified SENP8, Z-RLRGG-aminoluciferin cleavage, luminescence; in the data active = inhibition above about 50%
SENP8 block-2 – inhibitors of human SENP8 protease; Q96LD8; recombinant SENP8, Nedd8 substrate fluorescence; inhibition, % at 20 µM; 360,000 tested, 0.64% active; in the data active = inhibition mostly above about 40%, no sharp cut-off; inactive = mostly below about 27%
SENP6 inh – inhibitors of human SENP6 protease; 330,000 tested, 1.8% active; inhibition, % at 10 µM; Q9GZR1; Recombinant SENP6 catalytic domain, aminoluciferin luminescence;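 active = inhibition above about 50% at the single tested dose, limit read from the data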
Target sequence (Q9GZR1 628-1112 limits assumed): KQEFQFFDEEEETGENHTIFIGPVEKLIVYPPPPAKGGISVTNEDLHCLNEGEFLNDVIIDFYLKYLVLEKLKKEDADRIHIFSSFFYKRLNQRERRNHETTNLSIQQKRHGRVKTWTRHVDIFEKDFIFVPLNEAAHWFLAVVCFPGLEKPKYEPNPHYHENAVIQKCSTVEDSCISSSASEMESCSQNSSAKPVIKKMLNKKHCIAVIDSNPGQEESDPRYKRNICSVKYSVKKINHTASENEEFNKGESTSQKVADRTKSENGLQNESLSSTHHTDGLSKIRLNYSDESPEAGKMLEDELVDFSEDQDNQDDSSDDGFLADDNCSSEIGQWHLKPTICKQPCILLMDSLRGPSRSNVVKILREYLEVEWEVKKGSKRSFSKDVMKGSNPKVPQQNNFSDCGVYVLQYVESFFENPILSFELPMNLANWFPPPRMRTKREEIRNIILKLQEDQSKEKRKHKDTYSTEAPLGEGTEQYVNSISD
SENP7 inh – SENP7 protease inhibition; inhibition, % at 5 µM; 330,000 tested, 1.5% active; AID 434973; recombinant SENP7, Z-RLRGG-aminoluciferin luminescence, 40 min;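 active = inhibition above about 50% at the single test dose, limit read from the data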
Platelet DG rel – modulates dense granule release in human platelets; inhibition, %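 (compounds screened at 7.5 µM in platelet-rich plasma)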; human platelet-rich plasma, SFLLRN dense granule ATP release, luminescence; 300,000 tested, 0.22% active;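 active = mean replicate score, as percent of positive control, at or above 50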
SENP1 inh – inhibitors of human SENP1 SUMO protease catalytic domain | Q9P0U3 | 360,000 tested, 0.21% active | AID 624204 | inhibition, % at 10 µM | recombinant SENP1 catalytic domain, CyPet-SUMO1-YPet FRET cleavage;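 active = inhibition at least 30% at 10 µM, raw YFP signal under a set limit, fluorescence ratio 0.5 to 1.5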
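Material: hSENP1 catalytic domain, recombinant; medium: Tris pH 8 with BME, BSA, NP40 and catalase; compound: single concentration of 10 µM compound, 0.5% DMSO final; technique: FRET read of cyan and yellow fluorescence; timing: 50 min enzyme reaction, room temperature, light-protected; reagent: SFCypet-SUMO1-SFYpet substrate at 25 nM; control set: no-enzyme low, enzyme-DMSO high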
SENP8 conf – human SENP8 inhibition, confirmed. 6,200 tested, 40% active. inhibition, % at 12.5 µM. shares compounds with SENP7 inh. Recombinant SENP8, Z-RLRGG-aminoluciferin luminescence, 60 min;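 active = mean inhibition across replicates above about 50%, limit read from the data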
SENP6 conf – confirmation of human SENP6 protease inhibitors. shares compounds with SENP7 inh. recombinant SENP6, Z-RLRGG-aminoluciferin luminescence. inhibition, % at 12.5 µM. 6,200 tested, 58% active
SENP7 conf – human SENP7 inhibition, confirmed | shares compounds with SENP7 inh | recombinant SENP7, Z-RLRGG-aminoluciferin luminescence, 40 min | inhibition, % at 12.5 µM | 6,200 tested, 69% active | AID 488917
Casp3 select – inhibits human caspase-3 in SENP selectivity test; shares compounds with SENP7 inh; purified caspase-3, Z-DEVD-aminoluciferin luminescence, 60 min; inhibition, % at 12.5 µM; 6,200 tested, 60% active; AID 488918;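 active = mean inhibition above about 50%, limit read from the data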
Luc interf – counter-screen for SENP inhibitors: luminescence interference; 6,200 tested, 39% active; inhibition, % at 12.5 µM; Pre-incubated SENP8/Z-RLRGG-aminoluciferin, luciferase luminescence interference; shares compounds with SENP7 inh;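 active = mean inhibition above about 50% when retested at one dose, limit read from the data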
Each line names hits and unclear results; the compound was inactive in the other large screens (follow-up assays come after a bar, where shown).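 Rule for the calls, unless noted: active = mean inhibition above about 50% in the one-dose retest (limit read from the data); inactive = the rest.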

N#Cc1c(/N=C/c2cc3ccccc3s2)sc2c1CCC2	none
O=C(N/N=C/c1ccsc1)c1ccccn1	none
COc1cc(F)ccc1S(=O)(=O)NCc1cccnc1	none
Cc1ccc(NCc2ccccc2O)cc1C	SENP6 inh 52.5 | SENP8 conf inactive | SENP6 conf inactive | SENP7 conf 74.3 | Casp3 select inactive | Luc interf 57.4
Cc1cnc(NC(=O)C2COc3ccccc3O2)s1 (stereo not drawn)	SENP8 block-1 52, SENP6 inh 58, SENP7 inh 65 | SENP8 conf 69 | SENP6 conf 68 | SENP7 conf 89 | Casp3 select 79 | Luc interf 73
CC(=O)Nc1ccc(Cl)cc1-c1ccccc1	none (no result: SENP8 block-1, SENP6 inh, SENP7 inh, Platelet DG rel)
COc1cccc2cc(-c3nc4ccccc4[nH]3)c(=O)oc12	SENP7 inh 59.0 | SENP8 conf inactive | SENP6 conf inactive | SENP7 conf inactive | Casp3 select inactive | Luc interf inactive
O=C(O/N=C/c1ccc(Br)cc1)c1ccc(F)cc1	SENP7 inh 75.7 | SENP8 conf inactive | SENP6 conf inactive | SENP7 conf inactive | Casp3 select inactive | Luc interf inactive
Cc1ccc(C)c(N=Nc2nc3ccccc3n2C)c1	SENP8 block-1 64.6, SENP6 inh 78.9, SENP7 inh 86.6 | SENP8 conf 90.2 | SENP6 conf 83.8 | SENP7 conf 99.5 | Casp3 select 63.4 | Luc interf 93.6
O=Nc1c2cc(-c3ccccc3)[nH]nc-2c2ccccc12	Platelet DG rel inconclusive (no result: SENP8 block-1, SENP6 inh, SENP7 inh)
O=[N+]([O-])c1ccccc1N/N=C\c1ccccc1Cl	SENP8 block-1 84, SENP6 inh 91, SENP7 inh 97 | SENP8 conf inactive | SENP6 conf inactive | SENP7 conf inactive | Casp3 select 56 | Luc interf inactive
CCCS/C(N)=N/N=C/c1cc(C)ccc1O	SENP6 inh 53.3 | SENP8 conf inactive | SENP6 conf inactive | SENP7 conf 59.0 | Casp3 select inactive | Luc interf inactive
O=C(NC(=S)Nc1ccc(S(=O)(=O)Nc2nccs2)cc1)c1ccccc1	SENP6 inh 64.3 | SENP8 conf 59.9 | SENP6 conf 59.4 | SENP7 conf 80.1 | Casp3 select 61.0 | Luc interf 61.2
CCOC(=O)c1sc(Nc2ccccc2Cl)nc1C	SENP6 inh 62.6 | SENP8 conf inactive | SENP6 conf inactive | SENP7 conf 73.1 | Casp3 select inactive | Luc interf inactive
CCOC(=O)C1(C)CCCN1C(=O)c1cccc2ccccc12 (stereo not drawn)	none (no result: SENP8 block-1, SENP6 inh, SENP7 inh, Platelet DG rel)
CCCC1=NN(c2ccc([N+](=O)[O-])cc2)C(=O)/C1=C\N(C)C	SENP8 block-1 94.8, SENP8 block-2 52.4, SENP6 inh 95.4, SENP7 inh 96.2 | SENP8 conf 96.9 | SENP6 conf 97.3 | SENP7 conf 101.9 | Casp3 select 97.3 | Luc interf 96.7
Cc1nnsc1S(=O)c1ccc(Cl)c(Cl)c1 (stereo not drawn)	none
COc1ccc(NC(=O)C2CCCC2)cc1S(=O)(=O)N1CCOCC1	none (no result: Platelet DG rel)
O=C(Nc1ccc(-c2nc3cccnc3s2)cc1)C1CCCO1 (stereo not drawn)	SENP8 block-1 90, SENP6 inh 93, SENP7 inh 94, Platelet DG rel 98 | SENP8 conf 95 | SENP6 conf 95 | SENP7 conf 101 | Casp3 select 97 | Luc interf 79
